# Screening results deposited in PubChem by several laboratories.
# aDG glyco act – increases alpha dystroglycan glycosylation. Pro5-aDG cells, alpha-DG glycosylation AlphaScreen (IIH6); 0% Pro5, 100% B10-LARGE cell signal. activation, % at 10 µM. 360,000 compounds, 0.22% hits. AID 624168;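 active means activation of at least 8% versus controls, or a plate z-score of at least 8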;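 further: Pro5 are CHO cells carrying HIG-tagged alpha-DG that lacks glycosylation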
# NR3A LBD binder – modulators (binders) of human NR3A ligand-binding domain; NR3A LBD differential scanning fluorimetry, Tm shift; 0% = protein alone, 100% = glycine-bound protein; Tm shift relative to glycine control, % at 25 µM; 340,000 compounds, 2.5% hits; AID 1259313;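 active means melting temperature shift of at least 10% of the positive control shift, at one fixed dose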
# Lipid droplet – hepatic lipid droplet formation modulation | AML12 mouse hepatocytes, oleate lipid droplets, BODIPY imaging | inhibition, % at 6.5 µM | 240,000 compounds, 0.4% hits;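 active means lipid droplet intensity inhibited by at least 50%, with more than 500 cells counted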
#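 Assay system: AML12 mouse liver cells | Compound: 6.5 µM single-point dosing | Schedule: Overnight exposure | Technique: Fluorescence imaging, 20x objective, two fields per well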
# GC-A act – GC-A (human) enzyme activation; 370,000 compounds, 0.14% hits; P16066; AID 1671463; activation, % at 10 µM; HEK293 GC-A cells, cGMP TR-FRET, EC30 ANP; 0% at EC30 ANP, 100% saturating ANP; in the data active means activation above about 40%
# GASC-1 inh – inhibitors of human GASC-1 (JMJD2C) demethylase; GST-JMJD2C(1-420) H3K9me3 demethylation, DELFIA europium; inhibition, % at 2.35 µM; 330,000 compounds, 0.069% hits; AID 2099;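 active means more than half of a compound's replicate wells show inhibition beyond 50%, single wells judged on their own value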;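 further: signal counts dimethyl H3K9 product captured on neutravidin plate; 0% = median of DMSO wells and 100% = 0.3 times that DMSO median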
# Target sequence (Q9H3R0 1-420 limits assumed): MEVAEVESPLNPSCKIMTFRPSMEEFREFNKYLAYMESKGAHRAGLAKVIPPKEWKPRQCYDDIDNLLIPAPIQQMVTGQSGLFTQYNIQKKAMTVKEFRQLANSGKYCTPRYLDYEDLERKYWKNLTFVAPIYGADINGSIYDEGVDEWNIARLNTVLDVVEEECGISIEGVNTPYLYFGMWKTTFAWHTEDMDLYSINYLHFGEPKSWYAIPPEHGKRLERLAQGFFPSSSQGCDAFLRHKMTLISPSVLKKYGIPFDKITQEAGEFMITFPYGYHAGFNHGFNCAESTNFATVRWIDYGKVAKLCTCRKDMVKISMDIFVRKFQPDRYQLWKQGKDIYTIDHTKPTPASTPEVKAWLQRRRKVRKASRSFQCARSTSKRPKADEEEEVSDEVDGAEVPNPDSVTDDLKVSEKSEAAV
# NPR2 activator – GC-B (human) receptor activation. HEK293-GC-B cells, CNP EC30, cGMP TR-FRET; 0% at EC30 CNP, 100% saturating CNP. 370,000 compounds, 0.11% hits. P20594. AID 1920062. activation, % at 10 µM;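 active means activation at 10 µM reaching about 35% in either raw or pattern-adjusted values, limit read from the data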
# The depositor's hits bear a star; · = no result given. Shown are actives, neighbours in structure and some others; about 3% of the full set was active somewhere.
SMILES,aDG glyco act,NR3A LBD binder,Lipid droplet,GC-A act,GASC-1 inh,NPR2 activator
O=[N+]([O-])c1ccc(N/N=C/c2cccnc2)cc1,-0.2,11.9*,·,-5.5,8.2,-6.0
CC(=O)C1=C(C)N(Cc2ccc(Cl)cc2)C(=S)NC1c1ccc(Cl)cc1 (stereo not drawn),·,·,·,-10.3,·,-19.6
O=C(COC(=O)c1ccco1)NNC(=O)c1ccc(Cl)cc1,-0.2,-0.2,·,-0.5,81.2*,-1.4
CCOC(=O)c1ccc(NC(=O)c2cccc(S(=O)(=O)N3c4ccccc4CC3C)c2)s1 (stereo not drawn),0.1,25.4*,-28.6,-17.2,-2.7,-11.3
C=CCN(CC#CC1=CCCCC1)CC1CC1,·,·,·,0.3,·,7.5
N#CCC(=O)Nc1ccc(C(=O)Nc2ccc3c(c2)OCO3)cc1,-0.1,29.1*,·,2.3,8.9,-1.1
C#CCNC(=O)C[C@H]1C[C@@]2(C(=O)OC)C(=C[C@H](COCc3ccccc3)O[C@@H]2C)N(CCC2=CCCCC2)C1=O,·,·,·,0.0,·,3.3
O=C(CSc1nnc(SCc2cccc3ccccc23)s1)N/N=C/c1c[nH]c2ccccc12,-0.1,22.4*,-0.1,-3.9,0.4,-4.4
O=C(N/N=C/c1cccs1)c1cc(-c2ccc(Cl)s2)[nH]n1,0.0,32.9*,-2.8,19.0,4.0,-0.4
COc1ccc(CCCNC(=O)C2(C)Cc3c(-c4cccc(C(N)=O)c4)ccnc3O2)cc1 (stereo not drawn),-0.2,·,·,-11.3,·,-10.6
Cc1cccc(C(=O)Oc2ccc(/C=N/O)cc2)c1,-0.2,-14.2,-2.4,2.2,1.6,3.8
COc1ccc(C(=O)NCc2csc(C)n2)cc1OC1CCN(C(C)=O)CC1,0.3,1.8,-2.6,3.0,-0.9,3.2
O=C(Nc1nc(-c2ccccc2)c(-c2ccccc2)s1)c1ccc(S(=O)(=O)N2CCCC2)cc1,0.9,2.0,21.0,-3.2,3.5,1.0
CN=c1sc2c(n1C)C(=O)c1ccccc1C2=O,13.0*,1.0,·,-3.7,·,-6.9
COc1ccc(Cl)cc1NC(=O)CCc1ccccc1,0.4,-1.2,-14.5,-14.6,1.9,-17.5
CCn1cc(C(=O)N2CCN(Cc3ccc(C)cc3)CC2)c(=O)c2ccc(C)nc21,·,·,·,-3.1,·,-5.7
COCOCCn1cc(CN2CCS(=O)(=O)N(Cc3ccc(-c4ccc(Cl)cc4)cc3)C(C)C2=O)nn1 (stereo not drawn),0.4,·,·,48.9*,·,-3.4
CCOC(=O)[C@@]12CCC3=C1N(CCC3)C(=O)[C@H](CC(=O)NCc1cccc3ccccc13)C2,·,·,·,-1.5,·,-1.9
O=C(COc1ccc(-c2nnco2)cc1)Nc1c(Cl)cccc1C(F)(F)F,0.6,-1.1,·,3.9,-4.1,3.5
Cc1nc(NC(=O)c2ccccc2)sc1C1(C)CC(c2ccc(OC(F)(F)F)cc2)=NO1 (stereo not drawn),·,·,·,·,13.4,·
Cc1ccc(Nc2nnc(SCC(=O)Nc3ncc(S(=O)(=O)c4ccc([N+](=O)[O-])cc4)s3)s2)cc1,-0.2,16.0*,-10.2,-3.8,-16.8,2.9
O=C(Cn1cc(COc2ccc3ccc(=O)oc3c2)nn1)c1ccc(O)cc1,-0.1,46.3*,·,2.5,·,-2.4
Cc1ccc(CNC(=S)Nc2ccc(NS(=O)(=O)c3ccc(C)cc3)cc2)cc1,0.3,22.6*,-56.8,0.5,2.3,-0.4
c1ccc2nc(N3CCCC3)c(N3CCCC3)nc2c1,0.0,11.2*,2.4,-7.4,7.3,3.4
CCN(CC)C(=O)Oc1cc(=O)n2c3c(cccc13)CCC2,-0.1,19.6*,-27.6,3.0,22.0,-0.8
SMILES,aDG glyco act,NR3A LBD binder,Lipid droplet,GC-A act,GASC-1 inh,NPR2 activator
O=[N+]([O-])c1ccc(N/N=C/c2cccc(O)c2O)cc1,0.0,34.7*,8.3,5.1,23.3,-1.8
Cc1ccc(CNS(=O)(=O)c2cn(C)c(=O)n(C)c2=O)cc1,0.0,8.2,-8.9,1.0,-2.5,5.5
Cc1ccc(C(=O)Nc2nc(COc3ccccc3)cs2)s1,0.8,29.4*,-0.8,4.1,-6.2,-1.7
COc1ccc(S(=O)(=O)N2CCCCC2)cc1NC(=O)Cn1c(=O)cnc2ccccc21,0.1,11.7*,-20.1,0.5,0.2,-6.7
O=C(CSc1ncn(-c2ccccc2)n1)Nc1nc2ccccc2s1,-0.2,21.9*,-0.6,2.1,1.4,-13.7
COc1cc(Cl)ccc1OCc1cc(C(=O)N[C@H]2CCCCNC2=O)no1,0.1,5.7,-29.4,59.9*,0.4,2.9
O=C(O)c1ccc(-c2noc(-c3ccccc3Cl)n2)cc1,0.1,0.6,·,14.7,10.6,0.9
CCCc1nc2ccccc2c(C(=O)OCC(=O)Nc2ccc(S(=O)(=O)N3CCOCC3)cc2)c1CC,0.4,17.8*,7.9,0.2,6.0,2.2
CC(C)c1ccc(Nc2nnc(SCC(=O)Nc3ncc(S(=O)(=O)c4ccc([N+](=O)[O-])cc4)s3)s2)cc1,0.0,12.7*,-3.2,-5.1,1.0,-12.6
CCOC(=O)c1c(NC(=O)COc2ccc3ccc(=O)oc3c2)sc(C(=O)N(C)C)c1C,0.1,3.3,-12.4,8.5,-7.4,4.9
Cc1ccc(-n2nnnc2SCC(=O)NC2CCS(=O)(=O)C2)c(C)c1 (stereo not drawn),-0.5,19.0*,·,4.7,·,3.0
COc1cc(C(=O)Nc2c(C(=O)O)[nH]c3ccc(Br)cc23)cc(OC)c1OC,0.0,10.2*,-2.7,0.4,10.3,-7.7
Cc1ccc(C(=O)N/C(=C\c2ccc(-c3ccccc3[N+](=O)[O-])o2)C(=O)NCCN(C)C)cc1,1.9*,1.4,3.9,-5.9,50.0,-8.7
COc1cccc(OC)c1C(=O)Nc1ccc2c(c1)Cc1ccccc1-2,2.3,-2.9,2.4,-4.3,-4.7,-1.1
O=C(CSc1nnc(COc2ccccc2)n1-c1ccccc1)Nc1ccc(S(=O)(=O)Nc2nccs2)cc1,·,·,·,-1.7,·,0.0
C/C(=N\NC(=O)CSCc1ccccc1Br)c1cccc([N+](=O)[O-])c1,3.2,21.8*,-5.4,-4.0,2.9,-4.7
COc1ccc([C@H]2C[C@H](n3cc(COC(=O)c4ccccc4)nn3)[C@@H](O)CN2CC2CCCCC2)cc1,0.2,·,·,-1.3,·,-4.1
Cc1ccc([N+](=O)[O-])cc1N=C1C(=O)Nc2ccccc21,2.0,1.2,1.3,2.0,-14.2,-2.8
CCO[C@@H]1OC(C(=O)N2CCOCC2)=C[C@H](c2cn(C(C)=O)c3ccccc23)[C@H]1CCCO,0.0,-2.5,1.0,-0.4,-0.1,3.6
O=C(Nc1cccnc1)c1cc2c(s1)-c1ccccc1OC2,0.1,35.2*,-0.6,7.8,14.7,-4.6
COCOCCn1cc(CN2CCS(=O)(=O)N(Cc3ccc(-c4ccc(OC)nc4)cc3)C(C)C2=O)nn1 (stereo not drawn),0.0,·,·,3.4,·,1.1
CCCCc1c(-c2ccccc2OC)ncn1Cc1ccc(C(C)(C)C)cc1,·,·,·,-2.5,·,10.2
